Laboratory results reported in ChEMBL document CHEMBL3045650, “Design, synthesis, and 3D-QSAR analysis of novel 1,3,4-oxadiazol-2(3H)-ones as protoporphyrinogen oxidase inhibitors” (J Agric Food Chem, 2010).
pKi: −log10 of the molar value.

Assays:
[1] = biological target: T1, Protoporphyrinogen oxidase (Homo sapiens, UniProt P50336); assay: Inhibition of Homo sapiens (human) recombinant protoporphyrinogen oxidase expressed in Escherichia coli JM109 assessed as oxidation of protoporphyrinogen IX substrate by fluorescence assay
T1 sequence (P50336 whole entry): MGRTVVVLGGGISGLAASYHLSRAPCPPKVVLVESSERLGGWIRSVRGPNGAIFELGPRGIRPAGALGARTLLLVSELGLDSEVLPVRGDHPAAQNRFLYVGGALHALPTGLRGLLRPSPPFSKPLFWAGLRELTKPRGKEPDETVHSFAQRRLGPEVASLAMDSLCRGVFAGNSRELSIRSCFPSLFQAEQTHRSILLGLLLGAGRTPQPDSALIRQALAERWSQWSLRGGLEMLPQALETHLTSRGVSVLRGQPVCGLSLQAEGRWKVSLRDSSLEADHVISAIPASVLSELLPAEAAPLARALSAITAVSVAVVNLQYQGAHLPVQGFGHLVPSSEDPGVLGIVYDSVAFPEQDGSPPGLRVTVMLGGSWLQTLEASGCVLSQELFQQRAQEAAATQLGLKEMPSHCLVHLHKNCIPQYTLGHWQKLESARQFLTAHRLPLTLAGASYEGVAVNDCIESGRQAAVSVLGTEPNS

Cyperus iria [2] = assay: Post-emergence herbicidal activity against Cyperus iria assessed as growth inhibition at emulsified concentrate of 150 g/ai ha after 15 days by greenhouse test; assay type: functional
Eclipta prostrata [3] = assay: Post-emergence herbicidal activity against Eclipta prostrata assessed as growth inhibition at emulsified concentrate of 75 g/ai ha after 15 days by greenhouse test; assay type: functional
Outline: (§1)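 Compounds were made up as 100 g/L emulsifiable concentrates in DMF with Tween-80, then diluted in water. About 20 seeds were sown 1-3 cm deep in pots and grown in a greenhouse at 15-30 °C and 50% relative humidity. Sprays were applied postemergence at the two-leaf stage. Untreated and DMF + Tween-80 solvent controls were included. Injury was scored visually 15 days after treatment, with three replicates per treatment.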

Rumex acetosa [4] = assay: Post-emergence herbicidal activity against Rumex acetosa assessed as growth inhibition at emulsified concentrate of 37.5 g/ai ha after 15 days by greenhouse test; assay type: functional
Amaranthus retroflexus [5] = assay: Post-emergence herbicidal activity against Amaranthus retroflexus assessed as growth inhibition at emulsified concentrate of 150 g/ai ha after 15 days by greenhouse test; assay type: functional
Outline: (§2)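 About 20 seeds sown 1–3 cm deep, grown at 15–30 °C and 50% RH. Dicot seedlings sprayed postemergence at the two-leaf stage with a 100 g/L emulsifiable concentrate (DMF/Tween-80) diluted in water, 150 g ai/ha. Untreated and solvent controls included. Visual rating at 15 days, three replicates.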

Echinochloa crus-galli = assay: Post-emergence herbicidal activity against Echinochloa crus-galli (barnyard grass) assessed as growth inhibition at emulsified concentrate of 150 g/ai ha after 15 days by greenhouse test; assay type: functional
Outline: (§3)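 About 20 seeds sown 1–3 cm deep, grown at 15–30 °C and 50% RH. Monocot seedlings sprayed postemergence at the one-leaf stage with a 100 g/L emulsifiable concentrate (DMF/Tween-80) diluted in water, 150 g ai/ha. Untreated and solvent controls included. Visual rating at 15 days, three replicates.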

Abutilon theophrasti [6] = assay: Post-emergence herbicidal activity against Abutilon theophrasti (velvetleaf) assessed as growth inhibition at emulsified concentrate of 37.5 g/ai ha after 15 days by greenhouse test; assay type: functional
Brassica juncea [7] = assay: Post-emergence herbicidal activity against Brassica juncea assessed as growth inhibition at emulsified concentrate of 37.5 g/ai ha after 15 days by greenhouse test; assay type: functional
Outline: as §1

Polygonum humifusum [8] = assay: Post-emergence herbicidal activity against Polygonum humifusum assessed as growth inhibition at emulsified concentrate of 37.5 g/ai ha after 15 days by greenhouse test; assay type: functional
Amaranthus retroflexus [9] = assay: Post-emergence herbicidal activity against Amaranthus retroflexus assessed as growth inhibition at emulsified concentrate of 75 g/ai ha after 15 days by greenhouse test; assay type: functional
Outline: as §1

Polygonum humifusum [10] = assay: Post-emergence herbicidal activity against Polygonum humifusum assessed as growth inhibition at emulsified concentrate of 75 g/ai ha after 15 days by greenhouse test; assay type: functional
Eclipta prostrata [11] = assay: Post-emergence herbicidal activity against Eclipta prostrata assessed as growth inhibition at emulsified concentrate of 150 g/ai ha after 15 days by greenhouse test; assay type: functional
Outline: as §2

Amaranthus retroflexus [12] = assay: Post-emergence herbicidal activity against Amaranthus retroflexus assessed as growth inhibition at emulsified concentrate of 37.5 g/ai ha after 15 days by greenhouse test; assay type: functional
Outline: as §1

Eclipta prostrata [13] = assay: Post-emergence herbicidal activity against Eclipta prostrata assessed as growth inhibition at emulsified concentrate of 37.5 g/ai ha after 15 days by greenhouse test; assay type: functional
Outline: as §1

Poa annua = assay: Post-emergence herbicidal activity against Poa annua assessed as growth inhibition at emulsified concentrate of 150 g/ai ha after 15 days by greenhouse test; assay type: functional
Outline: as §3

Digitaria sanguinalis = assay: Post-emergence herbicidal activity against Digitaria sanguinalis (hairy crabgrass) assessed as growth inhibition at emulsified concentrate of 150 g/ai ha after 15 days by greenhouse test; assay type: functional
Outline: as §3

Rumex acetosa [14] = assay: Post-emergence herbicidal activity against Rumex acetosa assessed as growth inhibition at emulsified concentrate of 150 g/ai ha after 15 days by greenhouse test; assay type: functional
Brassica juncea [15] = assay: Post-emergence herbicidal activity against Brassica juncea assessed as growth inhibition at emulsified concentrate of 150 g/ai ha after 15 days by greenhouse test; assay type: functional
Outline: as §2

Cyperus iria [16] = assay: Post-emergence herbicidal activity against Cyperus iria assessed as growth inhibition at emulsified concentrate of 75 g/ai ha after 15 days by greenhouse test; assay type: functional
Abutilon theophrasti [17] = assay: Post-emergence herbicidal activity against Abutilon theophrasti (velvetleaf) assessed as growth inhibition at emulsified concentrate of 75 g/ai ha after 15 days by greenhouse test; assay type: functional
Polygonum humifusum [18] = assay: Post-emergence herbicidal activity against Polygonum humifusum assessed as growth inhibition at emulsified concentrate of 150 g/ai ha after 15 days by greenhouse test; assay type: functional
Abutilon theophrasti [19] = assay: Post-emergence herbicidal activity against Abutilon theophrasti (velvetleaf) assessed as growth inhibition at emulsified concentrate of 150 g/ai ha after 15 days by greenhouse test; assay type: functional
Cyperus iria [20] = assay: Post-emergence herbicidal activity against Cyperus iria assessed as growth inhibition at emulsified concentrate of 37.5 g/ai ha after 15 days by greenhouse test; assay type: functional
Brassica juncea [21] = assay: Post-emergence herbicidal activity against Brassica juncea assessed as growth inhibition at emulsified concentrate of 75 g/ai ha after 15 days by greenhouse test; assay type: functional
Outline: as §1

Rumex acetosa [22] = assay: Post-emergence herbicidal activity against Rumex acetosa assessed as growth inhibition at emulsified concentrate of 75 g/ai ha after 15 days by greenhouse test; assay type: functional

COC(=O)CSc1nc2cc(-n3nc(C(C)(C)C)oc3=O)c(Br)cc2s1
pKi [1]: 5.13 | inhibition (INH) (Cyperus iria [2]): 50% | inhibition (INH) (Eclipta prostrata [3]): 0% | inhibition (INH) (Rumex acetosa [4]): 40% | inhibition (INH) (Amaranthus retroflexus [5]): 80% | inhibition (INH) (Echinochloa crus-galli): 0% | inhibition (INH) (Abutilon theophrasti [6]): 0% | inhibition (INH) (Brassica juncea [7]): 0% | inhibition (INH) (Polygonum humifusum [8]): 60% | inhibition (INH) (Amaranthus retroflexus [9]): 60% | inhibition (INH) (Polygonum humifusum [10]): 70% | inhibition (INH) (Eclipta prostrata [11]): 0% | inhibition (INH) (Amaranthus retroflexus [12]): 50% | inhibition (INH) (Eclipta prostrata [13]): 0% | inhibition (INH) (Poa annua): 0% | inhibition (INH) (Digitaria sanguinalis): 0% | inhibition (INH) (Rumex acetosa [14]): 60% | inhibition (INH) (Brassica juncea [15]): 0% | inhibition (INH) (Cyperus iria [16]): 40% | inhibition (INH) (Abutilon theophrasti [17]): 0% | inhibition (INH) (Polygonum humifusum [18]): 70% | inhibition (INH) (Abutilon theophrasti [19]): 0% | inhibition (INH) (Cyperus iria [20]): 40% | inhibition (INH) (Brassica juncea [21]): 0% | inhibition (INH) (Rumex acetosa [22]): 50%

CCCOC(=O)CSc1nc2cc(-n3nc(C(C)(C)C)oc3=O)c(F)cc2s1
pKi [1]: 6.15 | inhibition (INH) (Cyperus iria [2]): 60% | inhibition (INH) (Eclipta prostrata [3]): 40% | inhibition (INH) (Rumex acetosa [4]): 50% | inhibition (INH) (Amaranthus retroflexus [5]): 100% | inhibition (INH) (Echinochloa crus-galli): 0% | inhibition (INH) (Abutilon theophrasti [6]): 0% | inhibition (INH) (Brassica juncea [7]): 50% | inhibition (INH) (Polygonum humifusum [8]): 60% | inhibition (INH) (Amaranthus retroflexus [9]): 60% | inhibition (INH) (Polygonum humifusum [10]): 70% | inhibition (INH) (Eclipta prostrata [11]): 90% | inhibition (INH) (Amaranthus retroflexus [12]): 0% | inhibition (INH) (Eclipta prostrata [13]): 0% | inhibition (INH) (Poa annua): 0% | inhibition (INH) (Digitaria sanguinalis): 0% | inhibition (INH) (Rumex acetosa [14]): 70% | inhibition (INH) (Brassica juncea [15]): 50% | inhibition (INH) (Cyperus iria [16]): 40% | inhibition (INH) (Abutilon theophrasti [17]): 0% | inhibition (INH) (Polygonum humifusum [18]): 80% | inhibition (INH) (Abutilon theophrasti [19]): 0% | inhibition (INH) (Cyperus iria [20]): 40% | inhibition (INH) (Brassica juncea [21]): 50% | inhibition (INH) (Rumex acetosa [22]): 60%

CCOC(=O)C(C)Sc1nc2cc(-n3nc(C(C)(C)C)oc3=O)c(Cl)cc2s1 (stereo not given)
pKi [1]: 5.77 | inhibition (INH) (Cyperus iria [2]): 70% | inhibition (INH) (Eclipta prostrata [3]): 40% | inhibition (INH) (Rumex acetosa [4]): 0% | inhibition (INH) (Amaranthus retroflexus [5]): 100% | inhibition (INH) (Echinochloa crus-galli): 0% | inhibition (INH) (Abutilon theophrasti [6]): 0% | inhibition (INH) (Brassica juncea [7]): 0% | inhibition (INH) (Polygonum humifusum [8]): 40% | inhibition (INH) (Amaranthus retroflexus [9]): 100% | inhibition (INH) (Polygonum humifusum [10]): 60% | inhibition (INH) (Eclipta prostrata [11]): 70% | inhibition (INH) (Amaranthus retroflexus [12]): 60% | inhibition (INH) (Eclipta prostrata [13]): 0% | inhibition (INH) (Poa annua): 0% | inhibition (INH) (Digitaria sanguinalis): 0% | inhibition (INH) (Rumex acetosa [14]): 60% | inhibition (INH) (Brassica juncea [15]): 50% | inhibition (INH) (Cyperus iria [16]): 60% | inhibition (INH) (Abutilon theophrasti [17]): 0% | inhibition (INH) (Polygonum humifusum [18]): 70% | inhibition (INH) (Abutilon theophrasti [19]): 0% | inhibition (INH) (Cyperus iria [20]): 60% | inhibition (INH) (Brassica juncea [21]): 0% | inhibition (INH) (Rumex acetosa [22]): 30%

CCOC(=O)CCSc1nc2cc(-n3nc(C(C)(C)C)oc3=O)c(F)cc2s1
pKi [1]: 6.49 | inhibition (INH) (Amaranthus retroflexus [5]): 50% | inhibition (INH) (Echinochloa crus-galli): 0% | inhibition (INH) (Eclipta prostrata [11]): 50% | inhibition (INH) (Poa annua): 0% | inhibition (INH) (Digitaria sanguinalis): 0% | inhibition (INH) (Brassica juncea [15]): 60%

CCCOC(=O)CSc1nc2cc(-n3nc(C(C)(C)C)oc3=O)c(Br)cc2s1
pKi [1]: 5.51 | inhibition (INH) (Amaranthus retroflexus [5]): 50% | inhibition (INH) (Echinochloa crus-galli): 0% | inhibition (INH) (Eclipta prostrata [11]): 30% | inhibition (INH) (Poa annua): 0% | inhibition (INH) (Digitaria sanguinalis): 0% | inhibition (INH) (Brassica juncea [15]): 0%

C#CCSc1nc2cc(-n3nc(C(C)(C)C)oc3=O)c(Br)cc2s1
pKi [1]: 4.95 | inhibition (INH) (Amaranthus retroflexus [5]): 40% | inhibition (INH) (Echinochloa crus-galli): 0% | inhibition (INH) (Eclipta prostrata [11]): 40% | inhibition (INH) (Poa annua): 0% | inhibition (INH) (Digitaria sanguinalis): 0% | inhibition (INH) (Brassica juncea [15]): 40%

CCOC(=O)Sc1nc2cc(-n3nc(C(C)(C)C)oc3=O)c(F)cc2s1
pKi [1]: 5.89 | inhibition (INH) (Amaranthus retroflexus [5]): 0% | inhibition (INH) (Echinochloa crus-galli): 0% | inhibition (INH) (Eclipta prostrata [11]): 0% | inhibition (INH) (Poa annua): 0% | inhibition (INH) (Digitaria sanguinalis): 0% | inhibition (INH) (Brassica juncea [15]): 0%

CCCOC(=O)CSc1nc2cc(-n3nc(C(C)(C)C)oc3=O)c(Cl)cc2s1
pKi [1]: 6.01 | inhibition (INH) (Amaranthus retroflexus [5]): 70% | inhibition (INH) (Echinochloa crus-galli): 0% | inhibition (INH) (Eclipta prostrata [11]): 0% | inhibition (INH) (Poa annua): 0% | inhibition (INH) (Digitaria sanguinalis): 0% | inhibition (INH) (Brassica juncea [15]): 0%
